Experimental data: ChEMBL document CHEMBL5303300, “EUbOPEN Chemogenomics Library - Multiplex” (2023)
Values joined by “and” are separate entries in the source; they are usually repeats but may differ in a detail not shown here. Equal entries are not always repeated.

Tested on: HEK-293T
Assay: Multiplex assay against HEK293T
Type: toxicity, cell-based
Conditions: human, number of replicates 2
In short: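 Cells were classed with CellPathfinder machine-learning gating, first as Hoechst high-intensity objects or normal cells, then (normal cells) as healthy, pyknosed or fragmented nuclei, and finally (pyknosed cells) as mitotic or apoptotic. Staining of live cells at seeding used Hoechst33342, BioTracker Green Microtubule Cytoskeleton Dye, MitoTracker Red and Annexin V Alexa Fluor 680, with imaging on a CQ1 microscope at 37°C and 5% CO2 after compound addition. Tubulin, mitochondrial-mass and membrane-permeability phenotypes are per cents of healthy-nucleus cells.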

[1] = 12 h, 1 µM, compound concentration 1 uM
[2] = 12 h, 10 µM, compound concentration 10 uM
[3] = 24 h, 1 µM, compound concentration 1 uM
[4] = 24 h, 10 µM, compound concentration 10 uM
[5] = 48 h, 1 µM, compound concentration 1 uM
[6] = 48 h, 10 µM, compound concentration 10 uM

With `CC(C)S(=O)(=O)c1ccccc1Nc1nc(N[C@@H]2CCCN(CCCCCCCNC(=O)COc3cccc4c3C(=O)N(C3CCC(=O)N(C)C3=O)C4=O)C2)ncc1Cl` (stereo not given in full) the “Population Apoptotic (%)” value [1] was 55% and 78%, the “Population Fragmented Nuclei (%)” value [1] was 6% and 3% and the “Population Healthy Nuclei (%)” value [1] was 84% and 81%. The “Population Hoechst High Intensity Objects (%)” value [1] was 11%, the “Population Membrane Permeable-Phenotype (%)” value [1] was 0% and the “Population Mitochondria Different-Phenotype (%)” value [1] was 39% and 45%. For the same molecule, the “Population Mitotic Cells (%)” value [1] was 44% and 21%, the “Population Normal (%)” value [1] was 88% and the “Population Pyknosed Nuclei (%)” value [1] was 8% and 14%. The “Population Tubulin-Different-Phenotype (%)” value [1] was 56% and 62%, the “Total Cell Count” value [1] was 479 and 318 and the “Population Apoptotic (%)” value [2] was 60% and 74%. The “Population Fragmented Nuclei (%)” value [2] was 3%, the “Population Healthy Nuclei (%)” value [2] was 69% and 72% and the “Population Hoechst High Intensity Objects (%)” value [2] was 18% and 14%. For the same molecule, the “Population Membrane Permeable-Phenotype (%)” value [2] was 2% and 3%, the “Population Mitochondria Different-Phenotype (%)” value [2] was 76% and the “Population Mitotic Cells (%)” value [2] was 39% and 25%. For the same molecule, the “Population Normal (%)” value [2] was 81% and 85%, the “Population Pyknosed Nuclei (%)” value [2] was 26% and 24% and the “Population Tubulin-Different-Phenotype (%)” value [2] was 49% and 77%. The “Total Cell Count” value [2] was 464 and 428, the “Population Apoptotic (%)” value [3] was 48% and 83% and the “Population Fragmented Nuclei (%)” value [3] was 2% and 4%. For the same molecule, the “Population Healthy Nuclei (%)” value [3] was 90% and 85%, the “Population Hoechst High Intensity Objects (%)” value [3] was 7% and the “Population Membrane Permeable-Phenotype (%)” value [3] was 0%. For the same molecule, the “Population Mitochondria Different-Phenotype (%)” value [3] was 20% and 21%, the “Population Normal (%)” value [3] was 92% and the “Population Pyknosed Nuclei (%)” value [3] was 7% and 10%. The “Population Tubulin-Different-Phenotype (%)” value [3] was 40%, the “Total Cell Count” value [3] was 702 and 488 and the “Population Apoptotic (%)” value [4] was 82%. For the same molecule, the “Population Fragmented Nuclei (%)” value [4] was 4% and 5%, the “Population Healthy Nuclei (%)” value [4] was 78% and the “Population Hoechst High Intensity Objects (%)” value [4] was 18% and 16%. For the same molecule, the “Population Membrane Permeable-Phenotype (%)” value [4] was 0% and 1%, the “Population Mitochondria Different-Phenotype (%)” value [4] was 80% and 91% and the “Population Mitotic Cells (%)” value [4] was 17%. The “Population Normal (%)” value [4] was 81% and 83%, the “Population Pyknosed Nuclei (%)” value [4] was 17% and 16% and the “Population Tubulin-Different-Phenotype (%)” value [4] was 90% and 92%. For the same molecule, the “Total Cell Count” value [4] was 438 and 432, the “Population Apoptotic (%)” value [5] was 40% and 66% and the “Population Fragmented Nuclei (%)” value [5] was 8% and 4%. For the same molecule, the “Population Healthy Nuclei (%)” value [5] was 85%, the “Population Hoechst High Intensity Objects (%)” value [5] was 8% and 7% and the “Population Membrane Permeable-Phenotype (%)” value [5] was 2% and 1%. For the same molecule, the “Population Mitochondria Different-Phenotype (%)” value [5] was 7% and 11%, the “Population Mitotic Cells (%)” value [5] was 60% and 33% and the “Population Normal (%)” value [5] was 91% and 92%. The “Population Pyknosed Nuclei (%)” value [5] was 5% and 9%, the “Population Tubulin-Different-Phenotype (%)” value [5] was 26% and 27% and the “Total Cell Count” value [5] was 1045 and 630. For the same molecule, the “Population Apoptotic (%)” value [6] was 81% and 86%, the “Population Fragmented Nuclei (%)” value [6] was 5% and the “Population Healthy Nuclei (%)” value [6] was 82% and 78%. The “Population Hoechst High Intensity Objects (%)” value [6] was 17% and 20%, the “Population Membrane Permeable-Phenotype (%)” value [6] was 0% and the “Population Mitochondria Different-Phenotype (%)” value [6] was 46% and 78%. For the same molecule, the “Population Mitotic Cells (%)” value [6] was 18% and 14%, the “Population Normal (%)” value [6] was 82% and 79% and the “Population Pyknosed Nuclei (%)” value [6] was 11% and 16%. The “Population Tubulin-Different-Phenotype (%)” value [6] was 57% and 65% and the “Total Cell Count” value [6] was 458 and 378.
`Cn1ncc(NC(=O)c2nc(-c3c(F)cccc3F)sc2N)c1N1CC[C@@H](N)[C@H](F)CC1` was tested, and the “Population Apoptotic (%)” value [1] was 29% and 32%, the “Population Healthy Nuclei (%)” value [1] was 85% and 86% and the “Population Mitochondria Different-Phenotype (%)” value [1] was 10% and 6%. The “Population Mitotic Cells (%)” value [1] was 70% and 67%, the “Population Normal (%)” value [1] was 92% and 95% and the “Population Pyknosed Nuclei (%)” value [1] was 10%. For the same molecule, the “Population Tubulin-Different-Phenotype (%)” value [1] was 42% and 32%, the “Total Cell Count” value [1] was 737 and 724 and the “Population Apoptotic (%)” value [2] was 34% and 47%. The “Population Healthy Nuclei (%)” value [2] was 81% and 80%, the “Population Mitotic Cells (%)” value [2] was 65% and 52% and the “Population Normal (%)” value [2] was 95% and 97%. For the same molecule, the “Population Pyknosed Nuclei (%)” value [2] was 16%, the “Population Tubulin-Different-Phenotype (%)” value [2] was 54% and 47% and the “Total Cell Count” value [2] was 730 and 672. The “Population Apoptotic (%)” value [3] was 21% and 25%, the “Population Healthy Nuclei (%)” value [3] was 87% and 86% and the “Population Mitochondria Different-Phenotype (%)” value [3] was 4%. For the same molecule, the “Population Mitotic Cells (%)” value [3] was 78% and 74%, the “Population Normal (%)” value [3] was 93% and 90% and the “Population Pyknosed Nuclei (%)” value [3] was 8% and 9%. For the same molecule, the “Population Tubulin-Different-Phenotype (%)” value [3] was 25% and 21%, the “Total Cell Count” value [3] was 1100 and 1020 and the “Population Apoptotic (%)” value [4] was 47% and 52%. The “Population Healthy Nuclei (%)” value [4] was 85% and 86%, the “Population Mitochondria Different-Phenotype (%)” value [4] was 16% and the “Population Mitotic Cells (%)” value [4] was 52% and 47%. For the same molecule, the “Population Normal (%)” value [4] was 97% and 95%, the “Population Tubulin-Different-Phenotype (%)” value [4] was 44% and 41% and the “Total Cell Count” value [4] was 753 and 689. The “Population Apoptotic (%)” value [5] was 15%, the “Population Healthy Nuclei (%)” value [5] was 86% and 85% and the “Population Mitotic Cells (%)” value [5] was 90% and 84%. The “Population Normal (%)” value [5] was 89% and 85%, the “Population Pyknosed Nuclei (%)” value [5] was 4% and 5% and the “Population Tubulin-Different-Phenotype (%)” value [5] was 12% and 13%. The “Total Cell Count” value [5] was 2209 and 1829, the “Population Apoptotic (%)” value [6] was 44% and 55% and the “Population Healthy Nuclei (%)” value [6] was 89% and 87%. For the same molecule, the “Population Mitochondria Different-Phenotype (%)” value [6] was 10%, the “Population Mitotic Cells (%)” value [6] was 55% and the “Population Normal (%)” value [6] was 94% and 92%. For the same molecule, the “Population Pyknosed Nuclei (%)” value [6] was 4% and 6%, the “Population Tubulin-Different-Phenotype (%)” value [6] was 29% and 23% and the “Total Cell Count” value [6] was 770 and 768.
